pEC50, pKd: −log10 of the molar value. One block for each compound: values may come before it.
How the values were obtained:
Homo sapiens = species on record: Homo sapiens; experiment: Inhibition of anti-CD3 dependent human T cell proliferation; type: functional
How it was run: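 PBMCs from healthy volunteers, isolated on a density gradient, seeded at 2×10^5 cells/well in supplemented RPMI 1640. Compound preincubation 60 min, then anti-CD3 antibody 50 ng/mL for 48 h. [3H]thymidine added for the last 6 h; incorporation counted by scintillation. Normalized to maximal control incorporation. Triplicate.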

[1] = Selectivity for Kv1.3 over Kv1.2 voltage-gated potassium channel subunit
How it was run: (§1)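 Ringer bath, KF/EGTA pipette. Kv1.1, Kv1.2, Kv1.5, Kv1.7 and IKCa1 recorded in stably or transiently expressing cells. Kd from Hill fit to reduction in current area. Each compound 2–3 times at 3–5 concentrations.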

[2] = target: T1, Potassium voltage-gated channel subfamily A member 3 (Homo sapiens, UniProt P22001); experiment: Dissociation constant for the blockage of voltage-gated potassium channel subunit Kv1.3 in human lymphocytes; type: cell-based
[3] = Selectivity for Kv1.3 over Kv1.1 voltage-gated potassium channel subunit; how it was run: as §1
[4] = target: T1, Potassium voltage-gated channel subfamily A member 3; experiment: Dissociation constant for the blockade of voltage-gated potassium channel subunit Kv1.3 in human lymphocytes; no effect when tested at 1 uM; type: cell-based
How it was run: (§2)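 Whole-cell patch clamp on cells stably expressing Kv1.3, holding potential −80 mV. Bath: Ringer (160 mM NaCl, 4.5 mM KCl, 2 mM CaCl2, 1 mM MgCl2, 10 mM HEPES, pH 7.4). Pipette: 134 mM KF, 2 mM MgCl2, 10 mM HEPES, 10 mM EGTA, pH 7.2. 500-ms pulses to 40 mV every 45 s. Single test concentration only.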

[5] = target: T1, Potassium voltage-gated channel subfamily A member 3; experiment: Dissociation constant for blockade of voltage-gated potassium channel subunit Kv1.3 in human lymphocytes; no effect when tested at 10 uM; type: cell-based; how it was run: as §2
[6] = Selectivity for Kv1.3 voltage-gated K+ channel over IKCa1 [Ca2+] activated K+ channel; how it was run: as §1
[7] = Selectivity for Kv1.3 over Kv1.5 voltage-gated potassium channel subunit; how it was run: as §1
[8] = Selectivity for Kv1.3 over Kv1.7 voltage-gated potassium channel subunit; how it was run: as §1

T1 sequence (P22001 whole entry): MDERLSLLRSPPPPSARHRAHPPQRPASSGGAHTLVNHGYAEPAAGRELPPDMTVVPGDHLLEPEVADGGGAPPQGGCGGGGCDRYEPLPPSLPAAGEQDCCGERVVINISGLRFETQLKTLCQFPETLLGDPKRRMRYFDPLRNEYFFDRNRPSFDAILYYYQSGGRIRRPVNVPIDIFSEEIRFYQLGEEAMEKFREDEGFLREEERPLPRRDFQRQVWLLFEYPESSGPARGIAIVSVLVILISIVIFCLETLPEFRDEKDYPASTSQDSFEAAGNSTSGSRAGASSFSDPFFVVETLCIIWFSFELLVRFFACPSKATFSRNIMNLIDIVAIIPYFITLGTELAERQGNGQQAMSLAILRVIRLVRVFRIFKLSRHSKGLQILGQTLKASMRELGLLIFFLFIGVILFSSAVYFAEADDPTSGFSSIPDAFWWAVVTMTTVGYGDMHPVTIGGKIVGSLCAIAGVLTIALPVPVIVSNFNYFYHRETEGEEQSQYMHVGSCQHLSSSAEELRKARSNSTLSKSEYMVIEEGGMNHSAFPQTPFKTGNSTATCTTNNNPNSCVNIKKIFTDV

Compound: COc1c(C(C)=O)c(OCc2ccccc2)c(OC)c2occc12
pKd [2]: 5.00

Compound: COc1c(C(=O)CCc2ccccc2)c(O)c(OC)c2occc12
pKd [2]: 6.22

Compound: COc1cccc(/C=C/C(=O)c2c(O)c(OC)c3occc3c2OC)c1
pKd [6]: < 4.00 | pEC50 (Homo sapiens): 6.00 | pKd [1]: < 4.30 | pKd [2]: 6.10 | pKd [7]: 4.70 | pKd [8]: < 4.30 | pKd [3]: 5.70

Compound: COc1c(C(=O)/C=C/c2cccs2)c(O)c(OC)c2occc12
pKd [2]: 6.00

Compound: COc1c(C(=O)/C=C/c2ccccc2)c(O)c(OC)c2occc12
pKd [6]: < 4.00 | pEC50 (Homo sapiens): 6.22 | pKd [1]: < 4.30 | pKd [7]: 5.29 | pKd [8]: 5.00 | pKd [3]: 5.92

Compound: Nc1ccncc1 [DALFAMPRIDINE]
pKd [6]: 4.54 | pKd [1]: 3.23 | pKd [7]: 3.57 | pKd [3]: 3.54

Compound: COc1c(C(=O)/C=C/C=C/c2ccccc2)c(O)c(OC)c2occc12
Kd [4]: Not Active

Compound: COc1c(C(=O)/C=C/c2cc(Br)cs2)c(O)c(OC)c2occc12
pKd [2]: 6.10

Compound: COc1c(C(=O)/C=C/c2ccccc2)c(O)cc2occc12
pKd [2]: 4.77

Compound: COc1c(C(=O)/C=C/c2cccc(O)c2)c(O)c(OC)c2occc12
pKd [6]: < 4.00 | pEC50 (Homo sapiens): 6.00 | pKd [1]: < 4.30 | pKd [7]: 4.92 | pKd [8]: 4.30 | pKd [3]: 5.77

Compound: COc1c(C(C)=O)c(O)cc2occc12
pKd [2]: 4.00

Compound: COc1c(C(=O)/C=C/c2ccc(C)cc2)c(O)c(OC)c2occc12
pKd [2]: 6.15

Compound: C=C1C[C@@]2(O)[C@@H]3CC[C@@]4(C)[C@@H]5C=CC(=O)OC[C@]5(C(C)OC(C)=O)[C@@H](OC(C)=O)[C@@H](OC(C)=O)[C@@H]4[C@@]3(C)[C@H](OC(C)=O)[C@H](OC(C)=O)[C@@]2(C)C2(C(=O)OC)O[C@H]12 (stereo partly specified) [CORREOLIDE]
pEC50 (Homo sapiens): 6.52 | pKd [2]: 7.00

Compound: COc1c(C(C)=O)c(O)c(OC)c2occc12
pKd [2]: 4.30

Now from value to compound, other results behind:

pKd [1]: 6.60 | pKd [2]: 6.17 | pKd [3]: 6.52
Compound: COc1c(C(C)=O)c(OCCCCCCOc2c(C(C)=O)c(OC)c3ccoc3c2OC)c(OC)c2occc12
pEC50 (Homo sapiens): 6.10

Kd [4]: Not Active
Compound: COc1c(C(=O)/C=C/c2ccccc2)c(OCc2ccc(COc3c(C(=O)/C=C/c4ccccc4)c(OC)c4ccoc4c3OC)cc2)c(OC)c2occc12

pKd [2]: 4.15
Compound: COc1c(/C(C)=N/N=C(\C)c2c(O)c(OC)c3occc3c2OC)c(O)c(OC)c2occc12

Kd [5]: Not Active
Compound: COCCOCCOCCOCCOC(=O)c1cc(COc2c(C(C)=O)c(OC)c3ccoc3c2OC)ccc1COc1c(C(C)=O)c(OC)c2ccoc2c1OC

pKd [2]: 6.09
Compound: COc1c(C(C)=O)c(OCCCCCOc2c(C(C)=O)c(OC)c3ccoc3c2OC)c(OC)c2occc12

Kd [5]: Not Active
Compound: COc1c(C(C)=O)c(OCc2cc(COc3c(C(C)=O)c(OC)c4ccoc4c3OC)cc(COc3c(C(C)=O)c(OC)c4ccoc4c3OC)c2)c(OC)c2occc12

pKd [2]: 5.30
Compound: COc1c(C(C)=O)c(OCc2ccc(COc3c(C(C)=O)c(OC)c4ccoc4c3OC)c(C(=O)O)c2)c(OC)c2occc12

pKd [2]: 5.40
Compound: COc1c(C(C)=O)c(OCCOCCOc2c(C(C)=O)c(OC)c3ccoc3c2OC)c(OC)c2occc12

pKd [2]: 5.52
Compound: COc1c(C(C)=O)c(OCCCCCCCOc2c(C(C)=O)c(OC)c3ccoc3c2OC)c(OC)c2occc12

pKd [2]: 6.25
Compound: COc1c(C(C)=O)c(OCc2cccc(COc3c(C(C)=O)c(OC)c4ccoc4c3OC)c2)c(OC)c2occc12

Kd [5]: Not Active
Compound: COc1c(C(=O)/C=C/c2cccc(/C=C/C(=O)c3c(O)c(OC)c4occc4c3OC)c2)c(O)c(OC)c2occc12

pKd [2]: 5.70
Compound: COc1c(C(C)O)c(OCc2ccc(COc3c(C(C)O)c(OC)c4occc4c3OC)cc2)c(OC)c2occc12 (stereo unspecified)

pKd [2]: 5.51
Compound: COc1c(C(C)=O)c(OCc2ccc(COc3c(C(C)=O)c(OC)c4ccoc4c3OC)cc2)c(OC)c2occc12

pKd [2]: 6.00
Compound: COc1c(C(C)=O)c(OCc2ccc(COc3cc4occc4c(OC)c3C(C)=O)cc2)cc2occc12

— ChEMBL document CHEMBL1149170, “Khellinone derivatives as blockers of the voltage-gated potassium channel Kv1.3: synthesis and immunosuppressive activity” (J Med Chem, 2004)
